Test results taken from ChEMBL document CHEMBL2401652 (J Med Chem, 2013).
Activity calls are given as the source filed them. The calls are words filed in the database; no cut-off is given here.

Key:
PANC-1 [1] = assay: Cytotoxicity against human PANC1 cells assessed as growth inhibition after 24 hrs by MTT assay; assay type: functional, cell-based
How it was run: (§1)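 Log-phase cells (1 × 10^4 per well) treated 24 h with 0–30 μM at 37 °C, 5% CO2, in triplicate; MTT added for final 3 h; vehicle 0.15% ethanol; IC50 from three separate days, mean ± SE.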

PANC-1 [2] = assay: Induction of apoptosis in human PANC1 cells assessed as PARP cleavage at 50 uM after 24 hrs by Western blot analysis; assay type: functional, cell-based
How it was run: (§2)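 Cells (1.5 × 10^6) treated 24 h at 25 or 50 μM; 50 μg protein per lane on 10% SDS-PAGE, nitrocellulose, 2% TBS-BSA block, primary antibody overnight at 4 °C, HRP secondary, ECL detection; β-actin loading control; untreated controls in parallel.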

PANC-1 [3] = assay: Downregulation of Bcl-xL expression in human PANC1 cells at 50 uM after 24 hrs by Western blot analysis; assay type: functional, cell-based; how it was run: as §2
PANC-1 [4] = assay: Downregulation of total Bid expression in human PANC1 cells at 50 uM after 24 hrs by Western blot analysis; assay type: functional, cell-based; how it was run: as §2
[5] = Binding affinity to DNA (unknown origin) at 100 uM after 2 hrs by UV-Vis absorption spectroscopic analysis
How it was run: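 DNA (100 μg/mL; stock 1.0 mg/mL in 50 mM Tris-HCl pH 7.5, 50 mM NaCl) with ligand fixed at 100 μM; incubated at 37 °C, then diluted six-fold; absorbance scanned 220–350 nm at 25 °C, 1 cm quartz cell; 260 nm band monitored.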

PANC-1 [6] = assay: Induction of apoptosis in human PANC1 cells assessed as procaspase-9 cleavage at 50 uM after 24 hrs by Western blot analysis; assay type: functional, cell-based
How it was run: (§3)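 Cells (1.5 × 10^6) exposed 24 h to compound (25 or 50 μM). 50 μg protein per lane resolved on 10% SDS-PAGE and transferred to nitrocellulose. Membrane blocked in 2% TBS-BSA, then probed with primary antibody overnight at 4 °C and HRP secondary. Detection by ECL, with β-actin as loading control. Untreated control run in parallel.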

T98G [7] = assay: Downregulation of Bcl-xL expression in human T98G cells at 50 uM after 24 hrs by Western blot analysis; assay type: functional, cell-based; how it was run: as §2
T98G [8] = assay: Induction of apoptosis in human T98G cells assessed as PARP cleavage at 50 uM after 24 hrs by Western blot analysis; assay type: functional, cell-based; how it was run: as §3
K562 = assay: Cytotoxicity against human K562 cells assessed as growth inhibition after 24 hrs by MTT assay; assay type: functional, cell-based; how it was run: as §1
T98G [9] = assay: Downregulation of total Bid expression in human T98G cells at 50 uM after 24 hrs by Western blot analysis; assay type: functional, cell-based; how it was run: as §2
T98G [10] = assay: Induction of apoptosis in human T98G cells assessed as procaspase-8 cleavage at 50 uM after 24 hrs by Western blot analysis; assay type: functional, cell-based; how it was run: as §3
T98G [11] = assay: Induction of apoptosis in human T98G cells assessed as induction of DNA damage at 20 uM after 24 hrs by comet assay relative to untreated control; assay type: functional
How it was run: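 T98G cells (1 × 10^5) treated 24 h with 0 or 20 μM. About 20000 cells embedded in 0.5% low-melting agarose and lysed overnight at 4 °C at pH 10. Alkaline electrophoresis (pH 13) for 30 min at 300 mA at 4 °C, then ethidium bromide staining. Tail length (nucleus centre to tail tip) from ≥20 comets, reported as mean ± SD.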

T98G [12] = assay: Cytotoxicity against human T98G cells assessed as growth inhibition after 24 hrs by MTT assay; assay type: functional, cell-based; how it was run: as §1
T98G [13] = assay: Induction of apoptosis in human T98G cells assessed as procaspase-7 cleavage at 50 uM after 24 hrs by Western blot analysis; assay type: functional, cell-based; how it was run: as §3
T98G [14] = assay: Induction of apoptosis in human T98G cells assessed as procaspase-9 cleavage at 50 uM after 24 hrs by Western blot analysis; assay type: functional, cell-based; how it was run: as §3
PANC-1 [15] = assay: Induction of apoptosis in human PANC1 cells assessed as procaspase-7 cleavage at 50 uM after 24 hrs by Western blot analysis; assay type: functional, cell-based; how it was run: as §2
A549 = assay: Cytotoxicity against human A549 cells assessed as growth inhibition after 24 hrs by MTT assay; assay type: functional, cell-based; how it was run: as §1
PANC-1 [16] = assay: Induction of apoptosis in human PANC1 cells assessed as procaspase-8 cleavage at 50 uM after 24 hrs by Western blot analysis; assay type: functional, cell-based; how it was run: as §2
HCT-116 = assay: Cytotoxicity against human HCT116 cells assessed as growth inhibition after 24 hrs by MTT assay; assay type: functional, cell-based; how it was run: as §1
U-373MG ATCC [17] = assay: Cytotoxicity against human U373MG cells assessed as induction of morphological changes at 30 uM after 12 hrs by phase contrast microscopic analysis; assay type: functional, cell-based
How it was run: (§4)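 U373MG glioma cells exposed to 30 μM for 3 or 12 h; shape and density examined by phase contrast microscopy against untreated cells.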

U-373MG ATCC [18] = assay: Cytotoxicity against human U373MG cells assessed as induction of morphological changes at 30 uM up to 24 hrs by phase contrast microscopic analysis; assay type: functional, cell-based
U-373MG ATCC [19] = assay: Cytotoxicity against human U373MG cells assessed as induction of morphological changes at 30 uM after 3 hrs by phase contrast microscopic analysis; assay type: functional, cell-based; how it was run: as §4
[20] = Cytotoxicity against african green monkey Vero cells assessed as cell viability at 60 uM after 24 hrs by MTT assay relative to control; assay type: cell-based; conditions: chlorocebus sabaeus, read-out: Activity
How it was run: (§5)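 Vero and HEK-293T normal cells (1 × 10^4 per well) exposed 24 h to 0, 15, 30, 45, 60 μM at 37 °C, 5% CO2, triplicate; MTT added 3 h; viability relative to vehicle control (0.15% ethanol).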

[21] = Cytotoxicity against human HEK293T cells assessed as cell viability at 60 uM after 24 hrs by MTT assay relative to control; assay type: cell-based, HEK-293T; conditions: read-out: Activity; how it was run: as §5

CC(C)=CCC[C@]1(C)C=Cc2c(c(C)cc3c4ccccc4n(C)c23)O1
growth inhibition (GI) (PANC-1 [1]): Active
Activity (PANC-1 [2]): inactive
Activity (PANC-1 [3]): inactive
Activity (PANC-1 [4]): inactive
Activity [5]: Active
Activity (PANC-1 [6]): inactive
Activity (T98G [7]): inactive
Activity (T98G [8]): inactive
growth inhibition (GI) (K562): Active
Activity (T98G [9]): inactive
Activity (T98G [10]): inactive
Activity (T98G [11]): inactive
growth inhibition (GI) (T98G [12]): Active
Activity (T98G [13]): inactive
Activity (T98G [14]): inactive
Activity (PANC-1 [15]): inactive
growth inhibition (GI) (A549): Active
Activity (PANC-1 [16]): inactive
growth inhibition (GI) (HCT-116): Active

CC(=O)Oc1ccc2c(c1)[nH]c1c3c(c(C)cc12)O[C@](C)(CCC=C(C)C)C=C3
Activity (U-373MG ATCC [17]): Active
growth inhibition (GI) (PANC-1 [1]): Active
Activity (U-373MG ATCC [18]): Active
growth inhibition (GI) (K562): Active
Activity (U-373MG ATCC [19]): inactive
growth inhibition (GI) (T98G [12]): Active
growth inhibition (GI) (A549): Active
growth inhibition (GI) (HCT-116): Active

CC(C)=CCCC1(C)C=Cc2c(c(C)cc3c2[nH]c2cc(O)ccc23)O1 (centres undefined) [MAHANINE]
viability at 24 h, 60 µM [20]: > 85%
viability at 24 h, 60 µM [21]: > 65%
